≈ marks a conversion by molar mass, not a printed value.

Usually MIC stands for the lowest concentration that inhibits growth of the organism. Read a low MIC as a more susceptible organism.

Common to all, as to type: functional
One assay concerns Pseudomonas aeruginosa. In words: Antibacterial activity against Pseudomonas aeruginosa. In outline:
(§1)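 Broth microdilution MIC in Mueller Hinton broth, 96-well plates. Strains from departmental collection, kept on nutrient agar slants at 37 °C, purity checked before testing. Starting inoculum 1–5 · 10³ cells/ml. Plates incubated 24 h at 37 °C in a moist chamber, then absorbance read at 492 nm. MIC taken as 90% growth inhibition relative to growth control.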

For a further assay, the system named is Escherichia coli. Nature of the assay: Antibacterial activity against Escherichia coli. The essentials: as §1
The test system of another assay is Enterococcus faecalis. Nature of the assay: Antibacterial activity against Streptococcus faecalis. In outline:
as §1

In a further assay the test system is Staphylococcus aureus. Nature of the assay: Antibacterial activity against Staphylococcus aureus. The essentials:
as §1

The next assay has as its system Klebsiella pneumoniae. In words: Antibacterial activity against Klebsiella pneumoniae. In outline:
as §1

For `COC(c1ccccc1)C1CN(Cc2ccccc2)C(=O)N(c2ccc(Cl)c(Cl)c2)C1=N` (stereo not given), the minimum inhibitory concentration (MIC) against Pseudomonas aeruginosa was 50 µg/mL (≈ 107 µM); against Escherichia coli, 1.56 µg/mL (≈ 3.33 µM); in the assay with Enterococcus faecalis, 3.12 µg/mL (≈ 6.66 µM); in the assay on Staphylococcus aureus, 1.56 µg/mL (≈ 3.33 µM); in the assay with Klebsiella pneumoniae, 3.12 µg/mL (≈ 6.66 µM).

On to `N=c1c(Cc2ccc(Cl)c(Cl)c2)c[nH]c(=O)n1-c1ccc(Cl)c(Cl)c1`, for which the MIC against Pseudomonas aeruginosa came out at 50 µg/mL (≈ 120 µM); with Escherichia coli, 25 µg/mL (≈ 60.2 µM); in the assay on Enterococcus faecalis, 25 µg/mL (≈ 60.2 µM); against Staphylococcus aureus, 25 µg/mL (≈ 60.2 µM); in the assay on Klebsiella pneumoniae it was 50 µg/mL (≈ 120 µM).

In the case of `N#C/C(=C/c1cccs1)CNC(=O)Nc1ccc(Cl)cc1`, the MIC against Pseudomonas aeruginosa, against Escherichia coli, in the assay with Enterococcus faecalis, against Staphylococcus aureus and against Klebsiella pneumoniae was above 50 µg/mL in each case.

Take `Nc1c(Cc2ccccc2)cnc(=S)n1-c1ccccc1`: the MIC with Pseudomonas aeruginosa, with Escherichia coli, against Enterococcus faecalis, in the assay with Staphylococcus aureus and in the assay with Klebsiella pneumoniae was above 50 µg/mL each time.

For the compound `N#CC(CN(Cc1ccccc1)C(=O)Nc1ccc(Cl)cc1)C(O)c1ccccc1` (stereo not given), the minimal inhibitory concentration (MIC) was 50 µg/mL (≈ 119 µM) against Pseudomonas aeruginosa; 12.5 µg/mL (≈ 29.8 µM) against Escherichia coli; 50 µg/mL (≈ 119 µM) in the assay on Enterococcus faecalis; 25 µg/mL (≈ 59.5 µM) in the assay with Staphylococcus aureus; 50 µg/mL (≈ 119 µM) against Klebsiella pneumoniae.

With `N#C/C(=C/c1ccc(Cl)c(Cl)c1)CNC(=O)Nc1ccc(Cl)c(Cl)c1`, the minimum inhibitory concentration (MIC) in the assay on Pseudomonas aeruginosa was 50 µg/mL (≈ 120 µM); with Escherichia coli, 0.78 µg/mL (≈ 1.88 µM); in the assay with Enterococcus faecalis, 1.56 µg/mL (≈ 3.76 µM); against Staphylococcus aureus, 1.56 µg/mL (≈ 3.76 µM); in the assay with Klebsiella pneumoniae it was 1.56 µg/mL (≈ 3.76 µM).

As to `Cc1ccc(NC(=O)NC/C(C#N)=C\c2ccc(Cl)c(Cl)c2)cc1Cl`, the minimum inhibitory concentration (MIC) against Pseudomonas aeruginosa, against Escherichia coli, in the assay on Enterococcus faecalis, against Staphylococcus aureus and with Klebsiella pneumoniae was above 50 µg/mL throughout.

Consider `Nc1c(Cc2ccc(Cl)c(Cl)c2)cnc(=S)n1-c1ccccc1`, for which the MIC was above 50 µg/mL against Pseudomonas aeruginosa; above 50 µg/mL in the assay on Escherichia coli; 25 µg/mL (≈ 69 µM) with Enterococcus faecalis; above 50 µg/mL against Staphylococcus aureus; 50 µg/mL (≈ 138 µM) against Klebsiella pneumoniae.

Turning to GENTAMICIN SULFATE, the MIC in the assay with Pseudomonas aeruginosa amounted to 25 µg/mL; in the assay with Escherichia coli, 0.02 µg/mL; against Enterococcus faecalis it was 0.78 µg/mL; in the assay on Staphylococcus aureus it was 6.25 µg/mL; in the assay with Klebsiella pneumoniae, 0.78 µg/mL.

Consider `N#C/C(=C/c1ccccc1Cl)CNC(=S)Nc1ccccc1`, for which the minimal inhibitory concentration (MIC) against Pseudomonas aeruginosa, against Escherichia coli, in the assay with Enterococcus faecalis, against Staphylococcus aureus and against Klebsiella pneumoniae was above 50 µg/mL each time.

Take `Cc1ccc(-n2c(=O)[nH]cc(Cc3ccc(Cl)c(Cl)c3)c2=N)cc1Cl`: the minimal inhibitory concentration (MIC) against Pseudomonas aeruginosa was above 50 µg/mL; with Escherichia coli it was above 50 µg/mL; with Enterococcus faecalis it was 50 µg/mL (≈ 127 µM); with Staphylococcus aureus, above 50 µg/mL; with Klebsiella pneumoniae, 50 µg/mL (≈ 127 µM).

(Values after ChEMBL document CHEMBL1137433, “Synthesis and antibacterial evaluation of ureides of Baylis-Hillman derivatives” (2006).)
